The values below come from ChEMBL document CHEMBL4325833, “Discovery of a Potent, Selective, and Brain-Penetrant Small Molecule that Activates the Orphan Receptor GPR88 and Reduces Alcohol Intake” (J Med Chem, 2018).

Activity calls are given as the source filed them. No cut-off for these calls is given here.

The target of data set [1] is G protein-coupled receptor 88 (Homo sapiens, UniProt Q9GZN0).
The species entered for data set [2] is Mus musculus. Kind of data set: Increase in [35S]-GTPgammaS binding in GPR88 knocked out mouse striatal membranes at 100 uM after 1 hr by liquid scintillation counting. The class given is functional, cell membranes. The following applies: Striatal membrane. A digest of the protocol: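 Striata from GPR88 KO mice. Membranes made by sucrose homogenization and differential centrifugation (2500g, then 23000g). 2 µg protein per well incubated 1 h at 25 °C with 0.1 nM [35S]-GTPγS and GDP. Nonspecific binding taken with 10 µM GTPγS. Read by liquid scintillation counting, expressed as % above basal. Two independent experiments in triplicate.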

A further data set concerns VMAT. Kind of data set: Displacement of [3H]-dihydrotetrabenazine from VMAT in human platelet cell membranes at 10 uM after 60 mins by scintillation counting relative to control. The following applies: probe [3H]-dihydrotetrabenazine. An outline of the steps:
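Radioligand binding screen run by Eurofins PanLabs under their standard protocols, single concentration 10 μM. Percent inhibition of radioligand binding is the average of two determinations.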
(In a radioligand displacement assay an active substance lowers the binding of a labelled ligand.)

Data set [3] has as its target KOR (kappa-type opioid receptor) (Homo sapiens, UniProt P41145). Kind of data set: Binding affinity to human full length KOR assessed as reduction in radioligand binding at 10 uM after 60 mins by scintillation counting relative to control. An outline of the steps:
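Outsourced radioligand binding screen, one of 38 GPCR, ion channel and transporter targets, run to the provider's standard protocols. Test concentration was a single 10 µM. Percent inhibition of radioligand binding is the average of two determinations.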

Data set [4] in a line: Displacement of [3H]-dihydrotetrabenazine from VMAT in human platelet cell membranes after 60 mins by scintillation counting. A digest of the protocol:
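VMAT affinity follow-up run by Eurofins PanLabs under their standard protocols. Full concentration–displacement curves were run in duplicate. IC50 came from nonlinear regression and was converted to Ki by Cheng–Prusoff, using the radioligand concentration and historical Kd of the ligand.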

Another data set has as its system Rattus norvegicus. In words: Decrease in alcohol self administration in Long-Evans rat assessed as reduction in alcohol lever responses at 5 to 20 mg/kg, ip administered 30 mins prior to a self-administration session. The class given is functional, organism-based.
The target in data set [5] is G protein-coupled receptor 88 (Mus musculus, UniProt Q9EPB7). In words: Agonist activity at GPR88 in wild type mouse striatal membranes assessed as increase in [35S]-GTPgammaS binding after 1 hr by liquid scintillation counting. The class given is functional, cell membranes, Striatum, Membrane. (In general: GTPγS is a poorly hydrolysed GTP analogue; its binding reports G protein activation.)
G protein-coupled receptor 88 (Mus musculus, UniProt Q9EPB7), sequence (Q9EPB7 whole entry): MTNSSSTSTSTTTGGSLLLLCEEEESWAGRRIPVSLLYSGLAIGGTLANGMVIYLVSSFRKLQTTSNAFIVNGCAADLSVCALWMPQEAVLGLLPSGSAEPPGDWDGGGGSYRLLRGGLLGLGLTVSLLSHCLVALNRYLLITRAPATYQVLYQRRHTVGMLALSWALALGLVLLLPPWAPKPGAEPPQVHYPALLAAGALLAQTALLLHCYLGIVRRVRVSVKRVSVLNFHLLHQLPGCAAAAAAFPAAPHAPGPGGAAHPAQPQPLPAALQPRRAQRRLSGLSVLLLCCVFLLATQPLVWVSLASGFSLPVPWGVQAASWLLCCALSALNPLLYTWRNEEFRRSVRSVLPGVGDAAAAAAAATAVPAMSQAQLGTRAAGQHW

For data set [6], the species on record is Mus musculus. In words: Increase in [35S]-GTPgammaS binding in GPR88 knocked out mouse striatal membranes at 10 uM after 1 hr by liquid scintillation counting. The class given is functional, cell membranes. The following applies: Striatal membrane.

G protein-coupled receptor 88 (Homo sapiens, UniProt Q9GZN0), sequence (Q9GZN0 whole entry): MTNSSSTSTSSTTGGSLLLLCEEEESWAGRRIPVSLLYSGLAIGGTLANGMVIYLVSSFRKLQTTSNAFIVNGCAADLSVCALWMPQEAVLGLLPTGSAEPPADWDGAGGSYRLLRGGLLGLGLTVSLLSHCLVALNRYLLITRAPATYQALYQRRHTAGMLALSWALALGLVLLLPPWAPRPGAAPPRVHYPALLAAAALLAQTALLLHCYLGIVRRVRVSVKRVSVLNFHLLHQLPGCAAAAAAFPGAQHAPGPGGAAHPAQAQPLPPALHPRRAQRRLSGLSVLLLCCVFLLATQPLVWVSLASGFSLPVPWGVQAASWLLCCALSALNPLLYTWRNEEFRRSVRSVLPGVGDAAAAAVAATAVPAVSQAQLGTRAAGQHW
KOR (kappa-type opioid receptor), sequence (P41145 whole entry): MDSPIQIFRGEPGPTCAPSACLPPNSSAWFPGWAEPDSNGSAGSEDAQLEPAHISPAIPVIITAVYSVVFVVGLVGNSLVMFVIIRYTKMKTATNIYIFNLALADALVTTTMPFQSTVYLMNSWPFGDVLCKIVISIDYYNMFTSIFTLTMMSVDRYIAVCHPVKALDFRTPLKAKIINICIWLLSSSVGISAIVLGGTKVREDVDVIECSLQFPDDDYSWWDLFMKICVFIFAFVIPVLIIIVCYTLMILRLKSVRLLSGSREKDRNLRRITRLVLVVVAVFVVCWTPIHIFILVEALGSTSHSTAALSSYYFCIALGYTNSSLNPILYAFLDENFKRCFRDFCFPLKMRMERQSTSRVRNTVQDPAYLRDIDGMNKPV

`CCCc1ccc(-c2ccc(N(C[C@@H](N)C(C)C)C(=O)[C@@H]3C[C@H]3c3ccccn3)cc2)cc1` gave an EC50 in data set [1] of 158 nM.

Turning to `CCCc1ccc(-c2ccc(N(C[C@@H](N)Cc3ccccc3)C(=O)[C@@H]3C[C@H]3c3ccccn3)cc2)cc1`, in data set [1], the EC50 was 501 nM.

`CCCc1ccc(-c2ccc(N(CCN)C(=O)[C@@H]3C[C@H]3c3ccccn3)cc2)cc1` gave an EC50 in data set [1] of 501 nM.

Molecule `CCCc1ccc(-c2ccc(N(CC(C)(C)N)C(=O)[C@@H]3C[C@H]3c3ccccn3)cc2)cc1` (relative stereo) gave an EC50 in data set [1] of 316 nM.

Take `CCCc1ccc(-c2ccc(N(C[C@@H](N)[C@@H](C)OC)C(=O)[C@@H]3C[C@H]3c3ccccn3)cc2)cc1` (relative stereo): the EC50 in data set [1] amounted to 63 nM.

For the molecule `COCc1ccc(-c2ccc(N(C[C@@H](N)[C@@H](C)OC)C(=O)[C@@H]3C[C@H]3c3ccccn3)cc2)cc1`, in the data set filed under Mus musculus [2], the outcome was inactive. The inhibition at 1 h, 10 µM in the data set on VMAT turned out to be 54%; in data set [3], 64%. For the same molecule, the Ki in data set [4] was found to be 4.23 µM. The Activity result with Rattus norvegicus was “Dose-dependent effect”.

With `CCCc1ccc(-c2ccc(N(C[C@@H](N)CC(C)C)C(=O)[C@@H]3C[C@H]3c3ccccn3)cc2)cc1`, the EC50 in data set [1] was 126 nM.

In turn, `CCCc1ccc(-c2ccc(N(C[C@@H](N)c3ccccc3)C(=O)[C@@H]3C[C@H]3c3ccccn3)cc2)cc1` (relative stereo) gave an EC50 in data set [1] of 1260 nM.

Take `CCCc1ccc(-c2ccc(N(C[C@@H](N)[C@@H](C)CC)C(=O)[C@@H]3C[C@H]3c3ccccn3)cc2)cc1`: the EC50 in data set [5] is 1140 nM. Moreover, the outcome in the data set filed under Mus musculus [6] was Active.

In turn, `CCCc1ccc(-c2ccc(N(C[C@H](C)N)C(=O)[C@@H]3C[C@H]3c3ccccn3)cc2)cc1` returned an EC50 in data set [1] of 398 nM.

On to `COc1ccc(-c2ccc(N(C[C@@H](N)[C@@H](C)OC)C(=O)[C@@H]3C[C@H]3c3ccccn3)cc2)cc1` (relative stereo), for which, in data set [1], the EC50 amounted to 126 nM.

The EC50 is the concentration needed to bring the measured effect to its halfway point. The term inhibition denotes the relative decrease from the control value, in per cent. As usually defined, the Ki is a dissociation constant, usually derived from enzyme kinetics or from competition with a known ligand. Low values mean higher affinity, high ones lower affinity.
